Assay results: the EternaBench riboswitch data

Test system: MS2 coat protein
Assay: apparent Kd, MS2 coat protein; higher = weaker binding; RNA-MaP array; FMN 200 µM where present
Method in brief: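 Stalled E. coli RNA polymerase transcribed the designs on Illumina sequencing-chip clusters. SNAP-549-labelled MS2 coat protein was titrated from 0.7 or 1.5 nM, doubling to 3 µM, without and then with constant ligand, in 100 mM Tris-HCl pH 7.5, 80 mM KCl, 4 mM MgCl2, BSA, DTT, yeast tRNA and Tween-20. Per-cluster binding curves were fitted to green signal normalised to red-channel RNA signal and control-cluster median Fmax. The apparent Kd is the median of the filtered fits.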

[1] = designed as: OFF switch for flavin mononucleotide, no ligand
[2] = ligand present: flavin mononucleotide, designed as: OFF switch for flavin mononucleotide
[3] = designed as: ON switch for flavin mononucleotide, no ligand
[4] = ligand present: flavin mononucleotide, designed as: ON switch for flavin mononucleotide

Sequence | apparent Kd [1] [nM] | apparent Kd [2] [nM] | apparent Kd [3] [nM] | apparent Kd [4] [nM]
AAUUGACACGUAGGAUAUCGAUCUAAAUUAACUCGAGAAGGACGCACAUGAGGAUCACCCAUGUUUAAUGGAGUAGACAUGUUG | 314 | 508 |  | 
AAUUGACACGUAGGAUAUCGCUUUAAUUUAACACGAGAAGGACGUACAUGAGGAUCACCCAUGUUAAAUGGUGUAGAUUAAUUG | 167 | 382 |  | 
AAUUGUCGUGAGGAUAUGUACGUUUUAGUAACGACAGAAGGCAUGACAUGAGGAUCACCCAUGUUGUAAUCUGG | 82 | 429 |  | 
AAUUUAAUACAUGAGGAUCACCCAUGUAAAUUAAUUAAGAUCUAGGAUAUCAGCUCGAUUAGAGCUGAGAAGGAGAUCACAUGU |  |  | 16.6 | 13.2
AAUUUACAGCGAGGAUAUACAUGAGGAUCACCCAUGUAAUCAUAUGAUAUUUUUUUUGUAUGAGUGUAGAAGGCGCAAAUAAAA | 10.2 | 9.61 |  | 
AAUUUACAGGUAGGAUAUACAUGAGGAUCACCCAUGUAAUCAUAUGAUAUUUUUUUUGUAUGAGUGUAGAAGGACCAAAUAAAA | 9.75 | 8.48 |  | 
ACAAAUCGAGGAUAUACAUGAGGAUCACCCAUGUGGAGUCCACUGCGCGGUUCUCAGCGUAGAAGGCGAAAACA | 46.3 | 89.8 |  | 
ACAACAGGCAGAGGAUAUGACUGGGUAGGAGUAACAUGAGGAUCACCCAUGUUAGAAGGCUGCGUCAAACAGCGAAAGGUACGC | 52.4 | 91.6 |  | 
ACAACUAAGCAGAAGGCAGUCAUAGCAUUCGUCAUGUAGACAUGAGGAUCACCCAUGUAUAGUGCUGAGGAUAUGCUUGGUUAG | 11.3 | 9.47 |  | 
ACAAGAUCAGGAUAUACAUGAGGAUCACCCAUGUAUAUAAAAAAAGGGCCUUCUACAUGUAGAAGGGAUCUUGU | 13.8 | 13.7 |  | 
ACAAGAUCAGGAUAUACAUGAGGAUCACCCAUGUUUAUCAAAAAAAAACUUUCUUUAUGUAGAAGGGAUCUUGU | 13.8 | 13.6 |  | 
ACACAUGAGGAUCACCCAUGUAGUAAUAGCUUCCGGACCUCACAGGAUAUAUGCAAGUUCGUUGCGUAGAAGGGUGAACUCUAA |  |  | 89 | 92.5
ACACGGUAUGUAGGAUAUGCAUAGCAUUGCUAUGCAGAAGGACAUGAGGAUCACCCAUGUAUGUAUUCCAUACUAAUCCCGUGG | 5.77 | 5.74 |  | 
ACAGAGGCUGACAUGAGGAUCACCCAUGUUAGAUUGUUAUGUCAGGAUAUUAUCUGGCAACCAGAUAAGAAGGGACCCUCUGUG |  |  | 31.2 | 8.45
ACAUAAAUUCGAGGAUAUCGGUGAUAUAAUUUACGAGAAGGCGAUAAUUGUUAUAAACUUAUAGACAUGAGGAUCACCCAUGUA |  |  | 32.1 | 31.9
ACAUAAUACGAGAAGGGAGUACAUGAGGAUCACCCAUGUGCUCAGGUGUACUCAGGAUAUCGGCUGACGCAAGGUUCAGGGAAU | 11.6 | 94.3 |  | 
ACAUACAUUCGAGGAUAUCGGUGAGAAAUCUUUCGAGAAGGCGAUUCAUGAUUUAUUAUCCUGGACAUGAGGAUCACCCAUGUA |  |  | 78.9 | 62.8
ACAUACAUUCGAGGAUAUCGGUGAGAAAUUUUACGAGAAGGCGAUUCAUGAUUUAUUAUUUUGGACAUGAGGAUCACCCAUGUA |  |  | 83.5 | 34.1
ACAUACAUUCGAGGAUAUCGGUGAUUAAUUUUACGAGAAGGCGAUUUAAGAUAUAAUAUUUUAGACAUGAGGAUCACCCAUGUA |  |  | 25.3 | 23.1
ACAUGAAAUCGAGGAUAUGCAAAAAAAAAAAAAGCAGAAGGCGAAAAAAAAACUCGAAAAAACAUGAGGAUCACCCAUGUAAAA | 26.4 | 22.9 |  | 
ACAUGAGGAUCACCCAUGUAGAAUGAAGAAGGUAGAUACUUGUGACUCACCCAUGUACAUAGGACUAAGGAUAUUCUAAUAAUU |  |  | 26.3 | 13
ACAUGAGGAUCACCCAUGUAUACAUAGGAUAUUGAGGAUCAGGGAUGUUUUACAGGAUAUGUCUACAAGAAGGAUGCAAGUAAA |  |  | 35.6 | 30
ACAUGAGGAUCACCCAUGUAUACAUAGGAUAUUGAGGAUCAGGGAUGUUUUACAGGAUAUGUCUACAAGAAGGAUGCAAGUACA |  |  | 32.7 | 29.1
ACAUGAGGAUCACCCAUGUAUUACAUGGUUAUGUUUAUUAACAGAAGGCGAAAUUACCACUGUUUCGAGGAUAUGUAUUCUAUA | 65.5 | 63 |  | 
ACAUGAGGAUCACCCAUGUGUGCAUAGGAUAUUGUGGAUUAGGGAUGUUUUUUUGGAUUUGCCUACAAGAAGGAUGAAAGUGUU |  |  | 14.3 | 12.6
ACAUGAGGAUCACCCAUGUUAAGCGAGGAUAUUUGACUGCACAUGAGGUUCGCCCAUGUCCUGCCGAAGAAGGUGCGAAUAAUU |  |  | 54.2 | 17.6
ACAUGAGGAUCACCCAUGUUCACAUAGGAUAUUGAUUAUAUUGGUUUUAGAAUAGUAAUUAACCUCAAGAAGGAUGCCUGAUCU |  |  | 12.5 | 10.9
